Data set [1] relates to Mus musculus. Kind of data set: Toxicity in C3D2F1/J mouse allografted with mouse L1210 cells assessed as body weight change at 27 mg/kg, ip qd administered for 5 days measured on day 8 (reference value: 1.81 +/- 0.79 g). Set-up: dose 27 mg/kg, route intraperitoneal. To be noted: in vivo, 120 h. In kind it is organism-based.
The subject of data set [2] is L1210. Kind of data set: Antitumor activity against mouse L1210 cells allografted in C3D2F1/J mouse assessed as increase in life span at 27 mg/kg, ip qd administered for 5 days relative to control. To be noted: 120 h, route intraperitoneal. In kind it is functional.
Data set [3] relates to L1210. Kind of data set: Antitumor activity against mouse L1210 cells allografted in C3D2F1/J mouse assessed as median survival time at 27 mg/kg, ip qd administered for 5 days (reference value: 10 days). To be noted: route intraperitoneal. In kind it is functional.
The subject of data set [4] is L1210. Kind of data set: Cytotoxicity against mouse L1210 cells assessed as growth inhibition measured at 72 hrs by trypan blue exclusion assay. In kind it is functional. The conditions noted are these: L1210, 72 h, read-out: ED50 (the source's name). The procedure, abridged:
(§1)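 L1210 mouse lymphoid leukemia cells seeded at 2–3 × 10⁵ cells/mL in RPMI 1640 + 10% fetal calf serum with compound (from Me2SO stock, final Me2SO 0.5%, compound 100 μM or lower). Viable cells counted by 0.05% Trypan blue exclusion in a hemocytometer at 24, 48, 72 h. Treated/untreated density ratio. ED50 at 72 h interpolated from response curves of three separate experiments.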

Data set [5] has as its system L1210. Kind of data set: Antitumor activity against mouse L1210 cells allografted in C3D2F1/J mouse assessed as median survival time at 24.2 mg/kg, ip qd administered for 5 days (reference value: 10 days). In kind it is functional. To be noted: route intraperitoneal.
Data set [6] deals with L1210. Kind of data set: Antitumor activity against mouse L1210 cells allografted in C3D2F1/J mouse assessed as increase in life span at 50 mg/kg, ip qd administered for 5 days relative to control. In kind it is functional. To be noted: 120 h, route intraperitoneal.
The test system of data set [7] is L1210. Kind of data set: Antitumor activity against mouse L1210 cells allografted in C3D2F1/J mouse assessed as median survival time at 50 mg/kg, ip qd administered for 5 days (reference value: 9 days). In kind it is functional. To be noted: route intraperitoneal.
The test system of data set [8] is L1210. Kind of data set: Cytotoxicity against mouse L1210 cells assessed as growth inhibition measured at 72 hrs in presence of 5 uM prednisolone by trypan blue exclusion assay. To be noted: L1210, 72 h, read-out: ED50 (the source's name). In kind it is functional. An outline of the steps:
as §1

Data set [9] concerns Mus musculus. Kind of data set: Toxicity in C3D2F1/J mouse allografted with mouse L1210 cells assessed as body weight change at 50 mg/kg, ip qd administered for 5 days measured on day 8 (reference value: 1.81 +/- 0.79 g). In kind it is organism-based. The arrangement: dose 50 mg/kg, route intraperitoneal. To be noted: in vivo, 120 h.
Data set [10] concerns L1210. Kind of data set: Antitumor activity against mouse L1210 cells allografted in C3D2F1/J mouse assessed as increase in life span at 24.2 mg/kg, ip qd administered for 5 days relative to control. In kind it is functional. To be noted: 120 h, route intraperitoneal.
Data set [11] has as its system Mus musculus. Kind of data set: Toxicity in C3D2F1/J mouse allografted with mouse L1210 cells assessed as body weight change at 24.2 mg/kg, ip qd administered for 5 days measured on day 8 (reference value: 1.81 +/- 0.79 g). In kind it is organism-based. Set-up: dose 24.2 mg/kg, route intraperitoneal. To be noted: in vivo, 120 h.
Data set [12] concerns L1210. Kind of data set: Cytotoxicity against mouse L1210 cells assessed as growth inhibition measured at 72 hrs in presence of 100 uM prednisolone by trypan blue exclusion assay. In kind it is functional. The conditions noted are these: L1210, 72 h, read-out: ED50 (the source's name). The procedure, abridged:
as §1

Data set [13] relates to Mus musculus. Kind of data set: Toxicity in C3D2F1/J mouse allografted with mouse L1210 cells assessed as body weight change at 25 mg/kg, ip qd administered for 5 days measured on day 8 (reference value: 1.81 +/- 0.79 g). The arrangement: dose 25 mg/kg, route intraperitoneal. To be noted: in vivo, 120 h. In kind it is organism-based.
The test system of data set [14] is Mus musculus. Kind of data set: Toxicity in C3D2F1/J mouse allografted with mouse L1210 cells assessed as body weight change at 75 mg/kg, ip qd administered for 5 days measured on day 8 (reference value: 1.81 +/- 0.79 g). In kind it is organism-based. The arrangement: dose 75 mg/kg, route intraperitoneal. To be noted: in vivo, 120 h.
For data set [15], the system named is L1210. Kind of data set: Antitumor activity against mouse L1210 cells allografted in C3D2F1/J mouse assessed as increase in life span at 25 mg/kg, ip qd administered for 5 days relative to control. In kind it is functional. The conditions noted are these: 120 h, route intraperitoneal.
The nature of data set [16]: Metabolic stability in baboon plasma assessed as remaining compound level at 5 umol at 37 degC after 24 hrs by UV analysis. In kind it is ADME, cell-free. The conditions noted are these: papio anubis, read-out: Stability. An outline of the steps: (§2)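 5 μmol conjugate in 0.5 mL fresh baboon plasma, incubated at 37 °C for 24 h. Intact conjugate and products were separated by paper chromatography with authentic markers.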

Data set [17] can be described thus: Drug degradation assessed as compound hydrolysis at 5 umol at pH 4.8 at 25 degC after 24 hrs by UV analysis in presence of wheat germ acid phosphatase. In kind it is physicochemical. To be noted: read-out: Drug degradation. The procedure, abridged: (§3)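 5 μmol conjugate in NaOAc buffer (pH 4.8) with 3 mg crude wheat germ acid phosphatase, 0.5 mL total, held at 25 °C for 24 h. Products were separated by paper chromatography against authentic markers.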

Data set [18] in a line: Drug degradation in baboon plasma at 5 umol at 37 degC after 24 hrs by UV analysis. The conditions noted are these: papio anubis, read-out: Drug degradation. In kind it is ADME, cell-free. An outline of the steps: as §2
Data set [19] concerns Mus musculus. Kind of data set: Toxicity in C3D2F1/J mouse allografted with mouse L1210 cells assessed as body weight change at 100 mg/kg, ip qd administered for 5 days measured on day 8 (reference value: 1.81 +/- 0.79 g). The arrangement: dose 100 mg/kg, route intraperitoneal. In kind it is organism-based. To be noted: in vivo, 120 h.
A short description of data set [20]: Drug degradation assessed as steroid formation at 5 umol at pH 9 after 24 hrs by UV analysis in presence of Crotalus adamanteus 5'-nucleotidase. In kind it is physicochemical. The conditions noted are these: buffer, pH 9, 24 h. The procedure, abridged: (§4)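 Crude Crotalus adamanteus venom: 5 μmol conjugate in Tris-HCl buffer (pH 8.8) with 2.5 mg venom, 0.5 mL total, incubated 37 °C for 24 h. Products were resolved by paper chromatography alongside authentic markers.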

In data set [21] the test system is L1210. Kind of data set: Antitumor activity against mouse L1210 cells allografted in C3D2F1/J mouse assessed as median survival time at 75 mg/kg, ip qd administered for 5 days (reference value: 9 days). The conditions noted are these: route intraperitoneal. In kind it is functional.
Data set [22] deals with L1210. Kind of data set: Antitumor activity against mouse L1210 cells allografted in C3D2F1/J mouse assessed as median survival time at 25 mg/kg, ip qd administered for 5 days (reference value: 9 days). In kind it is functional. To be noted: route intraperitoneal.
Data set [23] relates to L1210. Kind of data set: Antitumor activity against mouse L1210 cells allografted in C3D2F1/J mouse assessed as increase in life span at 100 mg/kg, ip qd administered for 5 days relative to control. To be noted: 120 h, route intraperitoneal. In kind it is functional.
Data set [24] deals with L1210. Kind of data set: Antitumor activity against mouse L1210 cells allografted in C3D2F1/J mouse assessed as median survival time at 100 mg/kg, ip qd administered for 5 days (reference value: 9 days). In kind it is functional. To be noted: route intraperitoneal.
Data set [25] can be described thus: Drug degradation assessed as ara-C formation at 5 umol at pH 9 after 24 hrs by UV analysis in presence of Crotalus adamanteus 5'-nucleotidase. In kind it is physicochemical. The conditions noted are these: buffer, pH 9, 24 h. An outline of the steps:
as §4

The nature of data set [26]: Hydrolytic stability of the compound assessed as remaining compound level at 5 umol at pH 4.8 at 25 degC after 24 hrs by UV analysis in presence of wheat germ acid phosphatase. In kind it is physicochemical. To be noted: read-out: Stability. The procedure, abridged:
as §3

Data set [27] is described as follows: Hydrolytic stability of the compound at 5 umol at pH 8 at 25 degC after 24 hrs by UV analysis in presence of bacterial alkaline phosphatase. In kind it is physicochemical. The conditions noted are these: isolated protein, pH 8, 24 h. The procedure, abridged:
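5 μmol conjugate in Tris-HCl (pH 8.0) with bacterial alkaline phosphatase suspension, 0.5 mL total, incubated at 25 °C for 24 h. Paper chromatography against authentic markers.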

The test system of data set [28] is L1210. Kind of data set: Antitumor activity against mouse L1210 cells allografted in C3D2F1/J mouse assessed as increase in life span at 75 mg/kg, ip qd administered for 5 days relative to control. In kind it is functional. To be noted: 120 h, route intraperitoneal.

The structures appear in SMILES notation.

For `C[C@]12C=CC(=O)C=C1CC[C@@H]1[C@@H]2C(=O)C[C@@]2(C)[C@H]1CC[C@]2(O)C(=O)CO` [PREDNISONE], the Activity in the data set on Mus musculus [1] is listed as -1.01 g. The ILS at 27 mg/kg with L1210 [2] is -5%. Also, the MST with L1210 [3] came out at 9.5 days. Also, in the data set on L1210 [4], the EC50 was over 100000 nM.
As for `Nc1ccn([C@@H]2O[C@H](COP(=O)(O)O)[C@@H](O)[C@@H]2O)c(=O)n1` [CYTARABINE 5'-PHOSPHATE], the MST with L1210 [5] came out at 16.5 days; with L1210 [7] it was 9 days. The ILS at 50 mg/kg with L1210 [6] stood at 0%. The figures for the EC50 in the data set on L1210 [8], with L1210 [12] and with L1210 [4] were 10 nM, 5 nM and 50 nM, respectively. In addition, the Activity in the data set with Mus musculus [9] is on record as -4.32 g; with Mus musculus [11], -3.52 g. Also, the ILS at 24.2 mg/kg with L1210 [10] stood at 65%.
As for `C[C@]12C=CC(=O)C=C1CC[C@@H]1[C@@H]2C(=O)C[C@@]2(C)[C@H]1CC[C@]2(O)C(=O)CO[P+]([O-])(O)OC[C@H]1O[C@@H](n2ccc(N)nc2=O)[C@@H](O)[C@@H]1O` (stereo partly drawn), the Activity in the data set on Mus musculus [13] is recorded as -0.14 g; with Mus musculus [14], -0.75 g; with Mus musculus [9], -0.3 g; in the data set with Mus musculus [19], -1.5 g. For the same compound, the ILS at 50 mg/kg with L1210 [6] came out at 100%. The ILS at 25 mg/kg in the data set on L1210 [15] is 61.1%. Moreover, the remaining at 24 h, 5 umol in data set [16] came to 74%; in data set [26] it was 7%. The results for the metabolised at 24 h, 5 umol in [17] and in data set [18] were 88% and 15%, respectively. Also, the MST came to 18 days with L1210 [7], 14 days in the data set on L1210 [21], 14.5 days in the data set with L1210 [22] and 10 days in the data set with L1210 [24]. For the same compound, the Drug degradation in [20] and in data set [25] was 50% throughout. Moreover, the ILS at 100 mg/kg with L1210 [23] worked out at 11.1%. Further, the Stability entry in data set [27] is listed as “Stable”. Also, the ILS at 75 mg/kg in the data set on L1210 [28] worked out at 55.6%. Further, the EC50 in the data set with L1210 [4] came out at 500 nM.
